Screening results as filed in PubChem.
Biofilm kill mix: mixtures killing C. albicans biofilm; C. albicans biofilm persisters + clotrimazole, fluorescence viability; primary screen in compound mixtures of four per well; inhibition, % at 7.6 µM; 120,000 tested, 0.02% active;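 active = inhibition above 30.3% in the primary screen of four-compound pools, then above 30% when the compound was retested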;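 note: compounds exposed to preformed 24 h biofilms for 48 h; 0% = untreated biofilm control and 100% = clotrimazole plus chlorhexidine kill blank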
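Assay system: C. albicans biofilms / Medium: RPMI/MOPS medium, pH 7.0 / Schedule: biofilm formation 24 h, compound exposure 48 h, 37 °C / Measured by: Alamar Blue fluorescence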
Rad51 HR inh: blocks human Rad51 in homologous recombination; Q06609; hRad51 DNA strand exchange, fluorescence dequenching; inhibition, % at 10 µM; 200,000 tested, 0.085% active;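 active = inhibition above 40% at the single screening dose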;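 note: 0% = DMSO control wells and 100% = blanks with heterologous ssDNA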
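Test system: preformed human Rad51 ssDNA filaments; also added: Donor/quencher-labelled 47-bp dsDNA substrate; doses: 10 µM final, single point; times: 37 °C 15-min filament assembly, 30-min compound preincubation, 15-min exchange; detection: FRET fluorescence dequenching, excitation 485 nm, emission 520 nm; read-out basis: Fluorescence-based percent inhibition, control- and blank-normalised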
S1P3 antagonist: antagonists of human S1P3 receptor | CHO S1P3 NFAT-BLA reporter, FRET fluorescence, antagonist mode | Q99500 | 170,000 tested, 0.27% active | AID 485 | inhibition, % at 4.98 µM;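 active = inhibition above the plate cutoff, the mean inhibition of test wells on that plate plus 3 SD, cut at about 28% in these data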;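 note: cells challenged with S1P at its EC80 of 0.8 µM; blue over green emission ratio from cleaved BLA substrate after 4 h stimulation; 0% = S1P-stimulated wells and 100% = unstimulated DMSO-only wells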
Target sequence (Q99500 whole entry, looked up): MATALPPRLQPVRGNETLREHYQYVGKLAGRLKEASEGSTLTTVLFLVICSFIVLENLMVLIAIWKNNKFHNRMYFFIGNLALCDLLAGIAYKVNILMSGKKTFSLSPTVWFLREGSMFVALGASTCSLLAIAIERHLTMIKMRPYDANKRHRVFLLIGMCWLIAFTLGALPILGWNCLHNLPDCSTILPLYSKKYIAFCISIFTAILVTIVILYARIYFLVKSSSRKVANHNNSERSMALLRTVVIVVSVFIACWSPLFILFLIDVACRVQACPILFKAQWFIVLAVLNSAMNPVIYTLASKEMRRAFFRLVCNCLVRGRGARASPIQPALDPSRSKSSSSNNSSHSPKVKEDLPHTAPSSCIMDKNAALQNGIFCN
* = called active by the depositor; . = no result shown; ! = not active in a repeat. Most compounds without a hit are left out; they make up all but 0.31% or so of the library.

SMILES	Biofilm kill mix	Rad51 HR inh	S1P3 antagonist
Cc1ccccc1NC(=O)Cc1nnc(N)s1	16	-1	-7
N#Cc1ccc(NC(=S)NC(=O)CCc2ccc(S(=O)(=O)N3CCOCC3)cc2)cc1	8	-4	-13
CN1CCN(c2nc(N3CCN(CCO)CC3)nc3ccccc23)CC1	.	-1	6
CCCCNC(=O)CC1Nc2ccccc2NC1=O (stereo unspecified)	.	5	-42
O=C(Nc1nnc(C2=COCCO2)o1)c1ccc(S(=O)(=O)N2CCCCC2)cc1	13	7	-5
COc1ccc(CNC(=O)c2noc(C)c2[N+](=O)[O-])cc1	21	23	-8
Cc1ccc(N2CCN(C(=O)c3ccccc3)CC2)c(C)c1	.	4	-22
CC(C)c1ccc(CNc2ccc([N+](=O)[O-])cn2)cc1	5	14	10
O=C(Nc1ccc(Cl)cc1)Nc1ccccc1C(=O)NCc1ccco1	.	0	54*
O=C(CC1Nc2ccccc2NC1=O)NCc1cccnc1 (stereo unspecified)	.	.	102*
O=c1c2ccccc2nc(/C=C/c2cccnc2)n1Cc1ccccc1	2	48*	6
Cn1cc(NC(=O)c2cc(NC(=O)c3cc(NC=O)cn3C)cn2C)cc1C(=O)NCCC(=N)N	18	48*	.
COc1ccc(C(=O)Oc2ccc(C(=S)N3CCOCC3)cc2)cc1	-9	4	-22
O=C(Oc1cccc2cccnc12)c1ccc2c(c1)OCCO2	.	4	61*
Cc1cc(=O)[nH]c(SCC(=O)NC2CCCc3ccccc32)n1 (stereo unspecified)	10	14	6
O=[N+]([O-])C(=C1Nc2ccccc2N1)/C(Cl)=C(/Cl)Br	16	.	1
CC(=O)N(c1cccc(C(F)(F)F)c1)c1nc(/C=C/C(=O)O)cs1	7	40*	9
CCN(CC(=O)NC1CCS(=O)(=O)C1)S(=O)(=O)c1ccc(C)cc1C (stereo unspecified)	15	6	1
COc1ccc(S(=O)(=O)Nc2ccccc2)cc1OC	.	1	.
O=C(CSc1nc2ccccc2c(=O)n1Cc1ccco1)NCc1ccccc1	.	.	76*
Cc1ccc(N2CCN(C(=O)c3cc(C(=O)c4ccccc4C)c[nH]3)CC2)c(C)c1	16	43*	-28
Cc1ccc(NC(=O)c2cc(C(C)(C)C)nn2Cc2ccccc2)cc1	13	1	1
Cc1cccc(C2(c3cccc(C)c3)CC2C(=O)NCC2CCCO2)c1 (stereo unspecified)	14	6	-16
COc1ccc(NC(=O)C(OC)c2ccccc2)cc1Cl (stereo unspecified)	9	-4	16
COc1ccc(C(=O)Nc2nc3cc4c(cc3s2)OCO4)c(OC)c1	8	-26	2
SMILES	Biofilm kill mix	Rad51 HR inh	S1P3 antagonist
COc1ccc(N2CCN(CCC(N)=O)CC2)cc1	.	108*	.
O=C(N/N=C/c1ccc(-c2cccc([N+](=O)[O-])c2)o1)[C@H]1C[C@@H]1c1ccccc1	15	7	13
O=C1Cc2cc(CCN3CCN(c4nsc5ccccc45)CC3)c(Cl)cc2N1	.	.	-5
Nc1cccc2c1C(=O)N(c1ccccc1)C2=O	.	-6	93*
O=C(COC(=O)/C=C/c1cccs1)NC1CC1	5	17	4
O=C(O)c1cccc(-c2ccc(/C=N/Nc3ccc([N+](=O)[O-])cc3)o2)c1	14	-180	14
CCCCOc1ccc(CSC(CC(=O)O)C(=O)O)cc1 (stereo unspecified)	.	-1	.
CCC(CO)[n+]1c(C)cc(/C=C2\Sc3ccccc3N2Cc2ccccc2)cc1C (stereo unspecified)	35*	-161	0
Cc1ccc(C)n1-c1ccc(C(=O)NN=C2CCCC2)cc1	-2	4	-16
Cc1cc(N)ccc1N1CCCC1	.	60*	.
Clc1ccc(C2=CC(c3ccco3)n3ncnc3N2)cc1 (stereo unspecified)	.	-13	.
COc1cccc(/C=C/C(=O)c2cccc([N+](=O)[O-])c2)c1OC	2	80*	-1
N#Cc1c(C(F)(F)F)cc(C2CC2)[nH]c1=O	.	4	62*
O=C(c1ccc2ccccc2n1)N1CCN(c2ccccc2O)CC1	.	87*	.
Cc1c(C(=O)NCc2ccc(S(N)(=O)=O)cc2)oc2ccc(Cl)cc12	11	.	6
Cc1cc(N)ccc1-n1c(C)ccc1C	.	0	-7
CCNS(=O)(=O)c1ccc(CCC(=O)NCc2ccc(C)cc2)cc1	4	27	1
CCCC(=O)C1=C(N2CCCCC2)CC(C)(C)C(C(=O)OC)C1=O (stereo unspecified)	23	3	-23
CCOC(=O)N1CCc2c(sc3nc4n(c(=O)c23)N=C(c2ccc(OC)cc2)CS4)C1	10	-3	-5
O=C(COC(=O)C(Cc1ccccc1)NC(=O)c1ccc(Cl)cc1)c1ccc(Cl)cc1 (stereo unspecified)	14	-4	4
COc1cccc2c1C(=O)c1c(O)c3c(c(O)c1C2=O)C[C@@](O)(C(=O)CO)C[C@@H]3O[C@H]1C[C@H](N)[C@H](O)[C@H](C)O1	17	66*	-11
Cc1ccc(C2C3C(=O)N(c4ccc(C)cc4)C(=O)C3N3CCCN23)cc1 (stereo unspecified)	8	17	-4
OCCN1CCN(c2ncnc3ccc(Br)cc23)CC1	.	0	102*
COCCn1nnnc1SCC(=O)Nc1ccc2c(c1)OCO2	19	4	6
CCCCCCCn1ccc(=N)cc1	.	-2	.
SMILES	Biofilm kill mix	Rad51 HR inh	S1P3 antagonist
Cc1oc(CC(C)C)cc1C(=O)NCCCC(=O)O	15	.	-2
COc1cccc(/C=C/C(=O)c2cccc([N+](=O)[O-])c2)c1	7	-35	-1
CCn1cc(/C=N/NS(=O)(=O)c2ccc(OC)cc2)c(C)n1	.	45*	.
O=c1c2ccccc2c(/C=N/c2n[nH]c(CCCO)n2)c(O)n1-c1ccccc1Cl	-1	6	-4
Cc1noc(C)c1C(=O)OC(C)C(=O)Nc1ccc(S(=O)(=O)NC(C)C)cc1 (stereo unspecified)	7	0	6
COc1ccc(CC(=O)Nc2nnc(C(C)(C)C)s2)cc1OC	10	-65	-9
CCC(C)NC(=O)CS(=O)(=O)Cc1nc(-c2cccc(OC)c2)oc1C (stereo unspecified)	.	-1	85*
CCCCOc1ccc(CSCCN=C(N)N)cc1	31*	-6	-23
COc1ccccc1Nc1ccc(Nc2ccccc2OC)nn1	10	1	21
O=c1c2ccccc2nc(/C=C/c2cccnc2)n1CCc1ccccc1	14	-7	-14
O=C(Nc1ccccc1C(=O)NCc1ccco1)c1ccccc1	.	-14	14
CC1C[N+](=C2C=C(N3CCOCC3)CC(C)(C)C2)CC(C)O1 (stereo unspecified)	13	25	-6
COc1ccc(C(=O)NCc2ccc(C(=O)NCC(OC)OC)cc2)cc1OC	7	0	-13
Cc1ccccc1OCc1n(CC(=O)OC2CC(C)CCC2C(C)C)c2ccccc2[n+]1C (stereo unspecified)	34*!	17	-10
Clc1ccc(-n2cc(COCc3ccccc3)nn2)cc1	15	2	-10
O=C(CSc1nc2[nH]ncc2c(=O)n1-c1ccccc1Br)NCc1ccco1	.	1	83*
CN(C)/C=C/C(=O)C(F)(F)F	15	8	-9
